Reference: ChEMBL document CHEMBL3045139, “N'-Nitro-2-hydrocarbylidenehydrazinecarboximidamides: design, synthesis, crystal structure, insecticidal activity, and structure-activity relationships” (2012)
≈ marks a conversion by molar mass, not a printed value. Calls of active or inactive are those of the source. The rule behind the calls is not given here.

What was measured:
Myzus persicae [1] = test: Insecticidal activity against Myzus persicae (green peach aphid) at 25 degC; type: functional; conditions: read-out: LD50 (the source's name)
Myzus persicae [2] = test: Insecticidal activity against Myzus persicae (green peach aphid) measured in field test; type: functional, organism-based
In short: (§1)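 Field trials against aphids in northern, middle and southern China used 10% WP and 20% SC formulations. The design was a randomized complete block with five treatments, applied with a hand sprayer. Untreated cabbage or rice served as the control, and imidacloprid 10% WP was the reference.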

Brevicoryne brassicae = test: Insecticidal activity against Brevicoryne brassicae (cabbage aphids) measured in field test; type: functional, organism-based; in short: as §1

CCN(/N=C/c1ccc(C)cc1)/C(N)=N/[N+](=O)[O-]
LC50 (Myzus persicae [1]): 1020 µg/mL (≈ 4110 µM) | Activity (Myzus persicae [2]): Active | Activity (Brevicoryne brassicae): Active

CCCCN(/N=C/c1cccc(OC)c1)/C(N)=N/[N+](=O)[O-]
LC50 (Myzus persicae [1]): 1800 µg/mL (≈ 6130 µM) | Activity (Myzus persicae [2]): Active | Activity (Brevicoryne brassicae): Active

CCCCCC/C=N/N(Cc1ccc(Cl)nc1)/C(N)=N/[N+](=O)[O-]
LC50 (Myzus persicae [1]): 25.5 µg/mL (≈ 74.7 µM) | Activity (Myzus persicae [2]): Active | Activity (Brevicoryne brassicae): Active

CCC/C=N/N(Cc1ccc(Cl)nc1)/C(N)=N/[N+](=O)[O-]
LC50 (Myzus persicae [1]): 21 µg/mL (≈ 70.3 µM) | Activity (Myzus persicae [2]): Active | Activity (Brevicoryne brassicae): Active

CC/C=N/N(CCC)/C(N)=N/[N+](=O)[O-]
LC50 (Myzus persicae [1]): 283 µg/mL (≈ 1410 µM) | Activity (Myzus persicae [2]): Active | Activity (Brevicoryne brassicae): Active

COc1ccc(/C=N/N(Cc2ccccc2)/C(N)=N/[N+](=O)[O-])cc1
LC50 (Myzus persicae [1]): 3840 µg/mL (≈ 11700 µM) | Activity (Myzus persicae [2]): Active | Activity (Brevicoryne brassicae): Active

CCCC/C=N/N(Cc1ccc(Cl)nc1)/C(N)=N/[N+](=O)[O-] [GUADIPYR]
LC50 (Myzus persicae [1]): 25.3 µg/mL (≈ 81 µM) | Activity (Myzus persicae [2]): Active | Activity (Brevicoryne brassicae): Active

C=CCN(/N=C/c1ccc(C)cc1)/C(N)=N/[N+](=O)[O-]
LC50 (Myzus persicae [1]): 744 µg/mL (≈ 2850 µM) | Activity (Myzus persicae [2]): Active | Activity (Brevicoryne brassicae): Active

C=CCN(/N=C/c1ccccc1Cl)/C(N)=N/[N+](=O)[O-]
LC50 (Myzus persicae [1]): 362 µg/mL (≈ 1290 µM) | Activity (Myzus persicae [2]): Active | Activity (Brevicoryne brassicae): Active

O=[N+]([O-])/N=C1\NCCN1Cc1ccc(Cl)nc1 [IMIDACLOPRID]
LC50 (Myzus persicae [1]): 24.2 µg/mL (≈ 94.7 µM) | Activity (Myzus persicae [2]): Active | Activity (Brevicoryne brassicae): Active

CCC/C=N/N(CCCC)/C(N)=N/[N+](=O)[O-]
LC50 (Myzus persicae [1]): 367 µg/mL (≈ 1600 µM) | Activity (Myzus persicae [2]): Active | Activity (Brevicoryne brassicae): Active

CC(C)/C=N/N(Cc1ccc(Cl)nc1)/C(N)=N/[N+](=O)[O-]
LC50 (Myzus persicae [1]): 92.5 µg/mL (≈ 310 µM) | Activity (Myzus persicae [2]): Active | Activity (Brevicoryne brassicae): Active

C=C/C=N/N(CCCC)/C(N)=N/[N+](=O)[O-]
LC50 (Myzus persicae [1]): 328 µg/mL (≈ 1540 µM) | Activity (Myzus persicae [2]): Active | Activity (Brevicoryne brassicae): Active

CCCCN(/N=C/c1ccccc1)/C(N)=N/[N+](=O)[O-]
LC50 (Myzus persicae [1]): 1800 µg/mL (≈ 6820 µM) | Activity (Myzus persicae [2]): Active | Activity (Brevicoryne brassicae): Active

CC/C=N/N(CC)/C(N)=N/[N+](=O)[O-]
LC50 (Myzus persicae [1]): 523 µg/mL (≈ 2790 µM) | Activity (Myzus persicae [2]): Active | Activity (Brevicoryne brassicae): Active

N/C(=N\[N+](=O)[O-])N(Cc1ccc(Cl)nc1)/N=C/c1ccc(F)cc1
LC50 (Myzus persicae [1]): 1450 µg/mL (≈ 4130 µM) | Activity (Myzus persicae [2]): Active | Activity (Brevicoryne brassicae): Active

N/C(=N\[N+](=O)[O-])N(Cc1ccc(Cl)nc1)/N=C/c1ccccc1[N+](=O)[O-]
LC50 (Myzus persicae [1]): 357 µg/mL (≈ 946 µM) | Activity (Myzus persicae [2]): Active | Activity (Brevicoryne brassicae): Active

CCCCN(/N=C/c1ccc(C)cc1)/C(N)=N/[N+](=O)[O-]
LC50 (Myzus persicae [1]): 1080 µg/mL (≈ 3880 µM) | Activity (Myzus persicae [2]): Active | Activity (Brevicoryne brassicae): Active

N/C(=N\[N+](=O)[O-])N(Cc1ccc(Cl)nc1)/N=C/c1ccco1
LC50 (Myzus persicae [1]): 345 µg/mL (≈ 1070 µM) | Activity (Myzus persicae [2]): Active | Activity (Brevicoryne brassicae): Active

C=CCN(/N=C/CCCC)/C(N)=N/[N+](=O)[O-]
LC50 (Myzus persicae [1]): 400 µg/mL (≈ 1760 µM) | Activity (Myzus persicae [2]): Active | Activity (Brevicoryne brassicae): Active
